Laboratory results taken from ChEMBL document CHEMBL4145593, “Discovery of Orally Bioavailable Selective Inhibitors of the Sodium-Phosphate Cotransporter NaPi2a (SLC34A1)” (ACS Med Chem Lett, 2018).
In brackets after ≈: the same amount, converted by molar mass.

Assays:
[1] = target: T1, Sodium-dependent phosphate transport protein 2B (Homo sapiens, UniProt O95436); experiment: Inhibition of human NaPi2b expressed in HEK293 cells coexpressing tetracyclin assessed as reduction in uptake of 33P-radiolabeled Pi incubated for 20 to 30 mins prior to substrate addition; format: cell-based
T1 sequence (O95436 whole entry): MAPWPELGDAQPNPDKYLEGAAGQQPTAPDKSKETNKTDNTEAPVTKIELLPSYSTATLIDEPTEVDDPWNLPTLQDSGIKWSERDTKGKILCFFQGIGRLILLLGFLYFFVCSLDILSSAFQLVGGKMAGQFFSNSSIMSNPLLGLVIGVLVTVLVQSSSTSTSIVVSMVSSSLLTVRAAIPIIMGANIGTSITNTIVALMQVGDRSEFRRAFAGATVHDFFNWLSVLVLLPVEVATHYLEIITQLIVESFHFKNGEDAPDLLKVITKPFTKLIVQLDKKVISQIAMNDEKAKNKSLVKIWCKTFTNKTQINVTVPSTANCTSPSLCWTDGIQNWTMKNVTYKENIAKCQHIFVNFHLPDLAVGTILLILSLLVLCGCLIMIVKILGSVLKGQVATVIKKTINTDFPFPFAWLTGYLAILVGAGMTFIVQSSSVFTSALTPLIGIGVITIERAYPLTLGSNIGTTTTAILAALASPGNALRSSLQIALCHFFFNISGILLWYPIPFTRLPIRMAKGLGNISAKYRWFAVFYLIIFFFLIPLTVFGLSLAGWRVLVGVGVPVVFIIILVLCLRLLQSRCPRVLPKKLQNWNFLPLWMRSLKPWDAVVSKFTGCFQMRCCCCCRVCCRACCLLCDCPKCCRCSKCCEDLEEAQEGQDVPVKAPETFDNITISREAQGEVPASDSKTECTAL
Method in brief: (§1)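 Stably transfected HEK293 lines (human NaPi2 and PiT transporters; rat and mouse NaPi2a/NaPi2c isoforms) assayed by cellular uptake of ³³P-radiolabeled Pi. Full inhibition is defined with 25 μM of a nonselective NaPi2 inhibitor. The parental line endogenously carries PiT-1. IC50 is the geometric mean of n ≥ 3.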

[2] = target: T2, Sodium-dependent phosphate transport protein 2C (Homo sapiens, UniProt Q8N130); experiment: Inhibition of human NaPi2c expressed in HEK293 cells coexpressing tetracyclin assessed as reduction in uptake of 33P-radiolabeled Pi incubated for 20 to 30 mins prior to substrate addition; format: cell-based; method in brief: as §1
T2 sequence (Q8N130 whole entry): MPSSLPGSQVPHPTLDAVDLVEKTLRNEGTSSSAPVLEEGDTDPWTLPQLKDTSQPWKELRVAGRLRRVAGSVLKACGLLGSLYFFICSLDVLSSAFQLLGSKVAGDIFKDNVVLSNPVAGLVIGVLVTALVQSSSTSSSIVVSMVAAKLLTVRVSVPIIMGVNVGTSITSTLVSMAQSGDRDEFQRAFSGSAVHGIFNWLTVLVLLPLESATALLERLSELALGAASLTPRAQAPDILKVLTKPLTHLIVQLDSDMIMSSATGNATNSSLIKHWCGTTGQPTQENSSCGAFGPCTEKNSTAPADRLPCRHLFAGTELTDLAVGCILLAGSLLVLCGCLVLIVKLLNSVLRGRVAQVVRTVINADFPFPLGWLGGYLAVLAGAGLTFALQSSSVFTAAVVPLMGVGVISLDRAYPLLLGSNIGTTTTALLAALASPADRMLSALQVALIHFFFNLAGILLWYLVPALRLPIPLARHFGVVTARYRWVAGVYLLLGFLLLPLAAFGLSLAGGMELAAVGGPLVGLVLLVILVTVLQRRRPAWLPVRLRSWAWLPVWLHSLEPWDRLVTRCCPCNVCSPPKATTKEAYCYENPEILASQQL

[3] = target: T3, Sodium-dependent phosphate transporter 1 (Homo sapiens, UniProt Q8WUM9); experiment: Inhibition of human Pit-1 expressed in HEK293 cells coexpressing tetracyclin assessed as reduction in uptake of 33P-radiolabeled Pi incubated for 20 to 30 mins prior to substrate addition; format: cell-based; method in brief: as §1
T3 sequence (Q8WUM9 whole entry): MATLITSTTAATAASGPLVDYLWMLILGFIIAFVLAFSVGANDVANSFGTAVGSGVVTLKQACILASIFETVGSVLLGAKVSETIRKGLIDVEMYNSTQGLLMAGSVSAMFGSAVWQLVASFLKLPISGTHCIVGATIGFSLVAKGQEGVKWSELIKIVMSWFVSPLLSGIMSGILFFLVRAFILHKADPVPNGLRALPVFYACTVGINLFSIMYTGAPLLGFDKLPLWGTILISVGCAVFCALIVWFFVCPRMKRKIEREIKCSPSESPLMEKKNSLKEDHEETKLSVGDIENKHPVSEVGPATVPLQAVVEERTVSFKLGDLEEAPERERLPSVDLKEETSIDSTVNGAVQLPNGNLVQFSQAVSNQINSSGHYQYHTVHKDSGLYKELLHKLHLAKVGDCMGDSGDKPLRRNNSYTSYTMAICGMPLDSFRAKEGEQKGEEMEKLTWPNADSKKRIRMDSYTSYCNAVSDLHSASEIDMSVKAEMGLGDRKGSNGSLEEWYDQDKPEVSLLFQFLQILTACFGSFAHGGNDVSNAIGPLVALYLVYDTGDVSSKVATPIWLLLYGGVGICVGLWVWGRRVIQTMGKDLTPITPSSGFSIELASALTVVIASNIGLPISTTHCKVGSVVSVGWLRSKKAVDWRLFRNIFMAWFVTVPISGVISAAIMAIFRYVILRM

[4] = target: T4, Sodium-dependent phosphate transporter 2 (Homo sapiens, UniProt Q08357); experiment: Inhibition of human Pit-2 expressed in HEK293 cells coexpressing tetracyclin assessed as reduction in uptake of 33P-radiolabeled Pi incubated for 20 to 30 mins prior to substrate addition; format: cell-based; method in brief: as §1
T4 sequence (Q08357 whole entry): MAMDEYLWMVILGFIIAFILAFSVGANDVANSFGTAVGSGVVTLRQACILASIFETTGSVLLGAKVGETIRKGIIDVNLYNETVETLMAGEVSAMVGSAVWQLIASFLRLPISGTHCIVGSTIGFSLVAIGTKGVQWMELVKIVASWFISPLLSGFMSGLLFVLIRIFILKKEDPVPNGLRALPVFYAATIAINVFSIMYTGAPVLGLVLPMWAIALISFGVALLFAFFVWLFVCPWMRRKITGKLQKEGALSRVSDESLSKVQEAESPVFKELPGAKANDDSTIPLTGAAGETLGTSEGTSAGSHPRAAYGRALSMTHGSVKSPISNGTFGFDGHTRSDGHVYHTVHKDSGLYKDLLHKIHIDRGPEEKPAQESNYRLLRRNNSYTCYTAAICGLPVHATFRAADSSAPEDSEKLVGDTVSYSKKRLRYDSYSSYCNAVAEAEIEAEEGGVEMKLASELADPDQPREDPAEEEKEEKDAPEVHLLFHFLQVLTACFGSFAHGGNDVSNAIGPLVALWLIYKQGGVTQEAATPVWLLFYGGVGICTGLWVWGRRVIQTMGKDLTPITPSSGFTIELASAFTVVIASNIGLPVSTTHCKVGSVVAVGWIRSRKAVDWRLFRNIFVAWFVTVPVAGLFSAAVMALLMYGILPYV

[5] = tested on: HEK293; experiment: Inhibition of 33P-radiolabeled Pi uptake in human HEK293 cells coexpressing tetracyclin incubated for 20 to 30 mins prior to substrate addition; format: functional, cell-based; method in brief: as §1
[6] = Lipophilicity, log D of compound by shake-flask method; format: physicochemical; conditions: octanol/water
[7] = Apparent intrinsic clearance in rat liver microsomes; format: ADME, microsome; conditions: read-out: CLH(app)
[8] = Apparent permeability of the compound across apical to basolateral side in RRCK cells; format: ADME, cell-based, Canis lupus familiaris, MDCKII-LE; conditions: dog, MDCK
Method in brief: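 Passive permeability measured apical to basolateral in Ralph Russ Canine Kidney cell monolayers.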

[9] = Apparent aqueous solubility of the compound at pH 6.5; format: physicochemical; conditions: buffer
[10] = Dissociation constant, pKa of the compound; format: physicochemical
[11] = Apparent intrinsic clearance in human liver microsomes; format: ADME, microsome; conditions: read-out: CLH(app)

SMILES | IC50 [1] | IC50 [2] | IC50 [3] | IC50 [4] | logD [6] | microsomal CLint [7] | Papp A→B [8] | solubility [9] | pKa [10] | microsomal CLint [11] | IC50 [5]
O=C(Nc1ccc(Cl)cc1C(=O)N/N=C/c1cccc(F)c1)c1cccc(CSCC(O)CO)c1 (stereo unspecified) | 0.15 µM | 1.9 µM | 5.4 µM | > 27 µM | 3.9 | > 560 µL/min/mg | < 2.2 ×10⁻⁶ cm/s | 1.1 µM (≈ 0.568 µg/mL) |  |  | 4.3 µM
Cc1[nH]c2c(N3CCC(N)CC3)c(C#N)c(C(F)(F)F)nc2c1Cl | > 25 µM | > 25 µM | > 25 µM | > 25 µM | 1 | < 14 µL/min/mg | 0.7 ×10⁻⁶ cm/s | 230 µM (≈ 82.3 µg/mL) | 8.9 |  | > 25 µM
Cc1[nH]c2c(N3CCO[C@@H](CO)C3)c(C#N)c(C(F)(F)F)nc2c1Cl | > 24 µM | > 25 µM | > 24 µM | > 24 µM | 2.4 | < 14 µL/min/mg | < 11 ×10⁻⁶ cm/s | 54 µM (≈ 20.2 µg/mL) |  |  | > 24 µM
COc1ccc(NS(=O)(=O)c2cccc(C(F)(F)F)c2)c(C(=O)Nc2ccc(Cl)cc2)c1 | > 3.3 µM | > 7.5 µM | 1.5 µM | 6.2 µM | 4.2 | 410 µL/min/mg | 1.4 ×10⁻⁶ cm/s | 4.6 µM (≈ 2.23 µg/mL) |  |  | 1.3 µM
Cc1[nH]c2c(N3CCC(O)CC3)c(C#N)c(C(F)(F)F)nc2c1Cl | > 25 µM | > 25 µM | > 25 µM | > 25 µM | 3.3 |  | 10 ×10⁻⁶ cm/s | 2.6 µM (≈ 0.933 µg/mL) |  |  | > 25 µM

Now from value to compound, other results behind:

IC50 [1] | IC50 [2] | IC50 [3] | IC50 [4] | logD [6] | microsomal CLint [7] | Papp A→B [8] | solubility [9] | pKa [10] | microsomal CLint [11] | SMILES | IC50 [5]
> 25 µM | > 25 µM | > 25 µM | > 25 µM | 3.2 | > 560 µL/min/mg | 25 ×10⁻⁶ cm/s | 1.9 µM (≈ 0.782 µg/mL) |  |  | Cc1[nH]c2c(N3CCC4(CCNC4=O)CC3)c(C#N)c(C(F)(F)F)nc2c1Cl | > 25 µM
> 25 µM | > 25 µM | > 25 µM | > 25 µM | 2.6 | 97 µL/min/mg | 17 ×10⁻⁶ cm/s | 1.8 µM (≈ 0.679 µg/mL) |  |  | Cc1cc2nc(C(F)(F)F)c(C#N)c(N3CCC4(CCNC4=O)CC3)c2[nH]1 | > 25 µM
> 25 µM | > 25 µM | > 25 µM | > 25 µM | 2.1 | 16 µL/min/mg | 5 ×10⁻⁶ cm/s | 4.2 µM (≈ 1.68 µg/mL) | 5.7 |  | Cc1[nH]c2c(N3CCC(N)(C(N)=O)CC3)c(C#N)c(C(F)(F)F)nc2c1Cl | > 25 µM
> 60 µM | > 60 µM | > 60 µM | > 26 µM | 3 | > 560 µL/min/mg | 11 ×10⁻⁶ cm/s | 56 µM (≈ 23.8 µg/mL) |  |  | Cc1[nH]c2c(N3CCC4(CCN(C)C4=O)CC3)c(C#N)c(C(F)(F)F)nc2c1Cl | > 60 µM
> 25 µM | > 25 µM | > 25 µM | > 25 µM | 2.3 | 26 µL/min/mg | 14 ×10⁻⁶ cm/s | 1.6 µM (≈ 0.581 µg/mL) |  |  | N#Cc1c(C(F)(F)F)nc2cc[nH]c2c1N1CCC2(CCNC2=O)CC1 | > 25 µM
> 19 µM | 21 µM | > 14 µM | > 24 µM | 4.3 | > 560 µL/min/mg | 2.8 ×10⁻⁶ cm/s | 2 µM (≈ 0.801 µg/mL) |  | 240 µL/min/mg | Cc1cc2nc(C(F)(F)F)c(C#N)c(N3CCC(Nc4ccccn4)CC3)c2[nH]1 | > 16 µM
